pIC50: −log10 of the molar value. Active and inactive are the calls of the source. The calls are words filed in the database; no cut-off is given here.

One experiment deals with WI-38. The experiment is described as follows: Cytotoxicity against human WI38 cells assessed as reduction in inhibition of cell growth incubated for 48 hrs by MTT assay. The format is cell-based. The note with it: WI-38, 48 h. For orientation: Tetrazolium assays rely on reduction of a dye to a coloured formazan, in cell work by metabolically active cells.
Experiment [1] deals with A549. The experiment is described as follows: Cytotoxicity against human A549 cells assessed as reduction in inhibition of cell growth incubated for 48 hrs by MTT assay. Type of experiment: functional, cell-based. The note with it: A549, 48 h.
In another experiment the test system is HeLa. The experiment is described as follows: Cytotoxicity against human HeLa cells assessed as reduction in inhibition of cell growth incubated for 48 hrs by MTT assay. The format is functional, cell-based.
The next experiment concerns LoVo. The experiment can be described thus: Cytotoxicity against human LoVo cells assessed as reduction in inhibition of cell growth incubated for 48 hrs by MTT assay. The format is functional, cell-based.
A further experiment relates to HepG2. The experiment can be described thus: Cytotoxicity against human HepG2 cells assessed as reduction in inhibition of cell growth incubated for 48 hrs by MTT assay. Type of experiment: functional, cell-based. Particulars: HepG2, 48 h.
In experiment [2] the test system is A549. The experiment is described as follows: Induction of DNA double stranded breaks in human A549 cells assessed as increase in p73 protein levels at 1 to 10 uM incubated for 12 hrs by Western blotting. Type of experiment: functional, cell-based. Put shortly:
(§1)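 A549 cells exposed for 12 h to 1, 5 or 10 μM alongside vehicle and etoposide (5 μM) as a reference. Lysates were probed by western blotting for phospho-H2AX (Ser-139, γH2AX), p73 and phospho-ATM.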
A general note: In western blotting, separated proteins are transferred to a membrane and probed.

Experiment [3] has as its system A549. The experiment is described as follows: Induction of cell cycle arrest in human A549 cells assessed as increase in accumulation at G2/M phase at 1 to 5 uM incubated for 12 hrs by propidium iodide staining based FACS analysis. A general note: In flow cytometry, cells or beads pass a laser one at a time.
Experiment [4] concerns A549. The experiment is described as follows: Induction of cell cycle arrest in human A549 cells assessed as reduction in accumulation at G1 phase at 1 to 5 uM incubated for 12 hrs by propidium iodide staining based FACS analysis.
Experiment [5] relates to A549. The experiment can be described thus: Induction of DNA double stranded breaks in human A549 cells assessed as increase in gamma-H2Ax level at 1 to 5 uM incubated for 12 hrs by DAPI staining based immunofluorescence assay. The format is functional, cell-based. In short, it runs like this:
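A549 cells were treated 12 h with vehicle, 1 μM or 5 μM, then immunostained with anti-γH2AX antibody and counterstained with DAPI. Nuclear γH2AX foci were scored by immunofluorescence as a marker of DNA double-strand breaks.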

Experiment [6] deals with A549. The experiment can be described thus: Inhibition of topoisomerase 2beta protein expression in human A549 cells at 1 to 10 uM incubated for 12 hrs by Western blotting. The format is functional, cell-based. In short, it runs like this:
(§2)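 Topo-IIα and topo-IIβ expression was measured in A549 cells treated 12 h at 1, 5 and 10 μM, with etoposide (5 μM) as a reference treatment.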

Experiment [7] deals with A549. The experiment is described as follows: Induction of DNA double stranded breaks in human A549 cells assessed as increase in ATM phosphorylation levels at 1 to 10 uM incubated for 12 hrs by Western blotting. The format is functional, cell-based. Put shortly: as §1
The target of experiment [8] is DNA topoisomerase 2-alpha (Homo sapiens) (UniProt P11388). The experiment is described as follows: Inhibition of topoisomerase 2alpha in human A549 cells assessed as reduction in enzyme-mediated super coliling activity by measuring induction of pBR322 DNA relaxation at 100 uM incubated for 12 hrs by ethidium bromide staining based agarose gel electrophoresis method. Type of experiment: cell-based.

Experiment [9] deals with A549. The experiment can be described thus: Induction of cell cycle arrest in human A549 cells assessed as increase in cdc2(p34) protein level at 1 to 10 uM incubated for 12 hrs by Western blotting. Type of experiment: functional, cell-based. In short, it runs like this: (§3)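 For G2/M regulators, A549 cells were exposed 12 h to 1, 5 or 10 μM and analysed by western blotting for cyclin B1 and cdc2(p34).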

The test system of experiment [10] is A549. The experiment is described as follows: Induction of DNA double stranded breaks in human A549 cells assessed as increase in gamma-H2Ax level at 1 to 10 uM incubated for 12 hrs by Western blotting. The format is functional, cell-based. In short, it runs like this:
as §1

Experiment [11] relates to A549. The experiment is described as follows: Inhibition of topoisomerase 2alpha protein expression in human A549 cells at 1 to 10 uM incubated for 12 hrs by Western blotting. Type of experiment: functional, cell-based. In short, it runs like this:
as §2

Experiment [12] deals with A549. The experiment can be described thus: Induction of cell cycle arrest in human A549 cells assessed as increase in cyclin B1 protein level at 1 to 10 uM incubated for 12 hrs by Western blotting. The format is functional, cell-based. In short, it runs like this:
as §3

Chain of DNA topoisomerase 2-alpha (Homo sapiens) (P11388 whole entry): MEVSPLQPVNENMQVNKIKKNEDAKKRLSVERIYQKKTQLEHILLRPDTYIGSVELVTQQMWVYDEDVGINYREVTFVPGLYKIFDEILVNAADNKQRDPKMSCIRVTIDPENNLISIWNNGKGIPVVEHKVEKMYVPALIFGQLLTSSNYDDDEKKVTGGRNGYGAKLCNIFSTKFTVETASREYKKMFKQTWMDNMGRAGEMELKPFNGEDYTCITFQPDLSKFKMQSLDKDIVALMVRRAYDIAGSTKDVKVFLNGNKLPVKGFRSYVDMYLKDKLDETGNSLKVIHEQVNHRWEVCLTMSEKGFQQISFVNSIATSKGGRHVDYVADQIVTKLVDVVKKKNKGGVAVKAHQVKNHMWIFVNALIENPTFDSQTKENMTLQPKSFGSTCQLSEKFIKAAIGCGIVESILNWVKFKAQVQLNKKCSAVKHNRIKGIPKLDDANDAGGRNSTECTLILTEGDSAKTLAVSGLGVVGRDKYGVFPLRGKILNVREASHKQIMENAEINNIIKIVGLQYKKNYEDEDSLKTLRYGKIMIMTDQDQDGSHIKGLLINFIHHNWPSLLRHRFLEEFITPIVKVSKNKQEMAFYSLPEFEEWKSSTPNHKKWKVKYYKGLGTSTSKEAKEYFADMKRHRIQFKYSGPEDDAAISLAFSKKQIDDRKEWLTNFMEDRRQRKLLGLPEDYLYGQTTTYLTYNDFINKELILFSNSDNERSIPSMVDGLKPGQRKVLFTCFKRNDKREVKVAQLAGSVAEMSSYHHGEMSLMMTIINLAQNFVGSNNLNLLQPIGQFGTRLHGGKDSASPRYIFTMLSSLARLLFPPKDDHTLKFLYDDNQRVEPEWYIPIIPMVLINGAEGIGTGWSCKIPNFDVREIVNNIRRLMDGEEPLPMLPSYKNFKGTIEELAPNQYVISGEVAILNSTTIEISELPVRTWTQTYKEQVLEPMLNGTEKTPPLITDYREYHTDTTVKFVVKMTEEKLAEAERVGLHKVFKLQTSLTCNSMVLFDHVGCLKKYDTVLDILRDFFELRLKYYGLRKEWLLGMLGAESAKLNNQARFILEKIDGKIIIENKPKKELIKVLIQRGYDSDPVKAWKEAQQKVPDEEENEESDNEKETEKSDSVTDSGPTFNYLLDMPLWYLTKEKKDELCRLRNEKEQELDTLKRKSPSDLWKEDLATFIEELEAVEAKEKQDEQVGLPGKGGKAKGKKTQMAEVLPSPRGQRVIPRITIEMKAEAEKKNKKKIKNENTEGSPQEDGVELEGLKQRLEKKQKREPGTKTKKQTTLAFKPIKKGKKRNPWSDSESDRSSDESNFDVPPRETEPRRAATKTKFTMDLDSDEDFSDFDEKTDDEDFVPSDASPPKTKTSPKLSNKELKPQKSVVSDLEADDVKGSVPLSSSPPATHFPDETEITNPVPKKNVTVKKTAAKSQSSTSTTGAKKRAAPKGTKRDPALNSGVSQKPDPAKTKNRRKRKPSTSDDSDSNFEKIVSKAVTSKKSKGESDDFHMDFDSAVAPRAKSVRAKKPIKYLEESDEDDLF

In general, pIC50 refers to the IC50 on a negative log10 scale, so that one unit is a factor of ten. As to `COc1cc([C@@H]2c3cc4c(cc3[C@@H](Nc3nc(CC(=O)NC5CCCCC5)cs3)[C@H]3COC(=O)[C@H]23)OCO4)cc(OC)c1O`, the pIC50 is 4.11 in the experiment with WI-38; 5.03 in the experiment with A549 [1]; 4.97 in the experiment on HeLa; 4.72 with LoVo; 4.79 with HepG2.
`COc1cc([C@@H]2c3cc4c(cc3[C@@H](Nc3nc(CC(=O)N5CCN(C6CCCC6)CC5)cs3)[C@H]3COC(=O)[C@H]23)OCO4)cc(OC)c1O`: the Activity result in the experiment on A549 [2], with A549 [3], with A549 [4], in the experiment with A549 [7], with A549 [9] and in the experiment on A549 [10] was “Dose-dependent effect” each time. Also, in the experiment with A549 [12], the Activity result was “Dose-dependent effect”. Moreover, the negative-log IC50 (pIC50) with WI-38 was 4.18; with A549 [1], 5.89; in the experiment on HeLa, 5.36; with LoVo, 5.04; with HepG2, 5.07. Moreover, in the experiment on A549 [5], the outcome was Active. Also, the inhibition entry in the experiment on A549 [6] and in the experiment with A549 [11] was “Dose-dependent effect” in each case. Besides, in experiment [8], the inhibition entry is “Active”.
With `COc1cc([C@@H]2c3cc4c(cc3[C@@H](Nc3nc(CC(=O)N5CCOCC5)cs3)[C@H]3COC(=O)[C@H]23)OCO4)cc(OC)c1O`, the negative-log IC50 (pIC50) with WI-38 is 4.47; with A549 [1], 4.73; in the experiment with HeLa, 4.83; in the experiment on LoVo it was 4.43; in the experiment on HepG2, 4.82.
The corresponding values for `COc1cc([C@@H]2c3cc4c(cc3[C@@H](Nc3nc(CC(=O)O)cs3)[C@H]3COC(=O)[C@H]23)OCO4)cc(OC)c1O` are 4.37, 5.08, 5.06, 4.99 and 5.03.
As for `CCOC(=O)Cc1csc(N[C@@H]2c3cc4c(cc3[C@@H](c3cc(OC)c(O)c(OC)c3)[C@H]3C(=O)OC[C@@H]32)OCO4)n1`, the negative logarithm of the IC50 (pIC50) in the experiment with WI-38 was 4.35; in the experiment on A549 [1], 5.03; in the experiment with HeLa it was 4.90; in the experiment on LoVo, 5.15; in the experiment on HepG2, 6.92.
For `COc1cc([C@@H]2c3cc4c(cc3[C@@H](Nc3nc(CC(=O)N5CCN(C)CC5)cs3)[C@H]3COC(=O)[C@H]23)OCO4)cc(OC)c1O`, the pIC50 in the experiment on WI-38 was 4.55; in the experiment with A549 [1] it was 4.65; in the experiment on HeLa, 4.78; in the experiment with LoVo, 4.56; in the experiment with HepG2 it was 4.73.
With `COc1cc([C@@H]2c3cc4c(cc3[C@@H](O[C@@H]3O[C@@H]5CO[C@@H](C)O[C@H]5[C@H](O)[C@H]3O)[C@H]3COC(=O)[C@H]23)OCO4)cc(OC)c1O` [ETOPOSIDE], the pIC50 in the experiment with WI-38 is 4.59; in the experiment on A549 [1], 5.04; in the experiment on HeLa it was 4.95; with LoVo it was 4.73; in the experiment with HepG2 it was 5.04.
`COc1cc([C@@H]2c3cc4c(cc3[C@@H](Nc3nc(CC(=O)NC5CCCC5)cs3)[C@H]3COC(=O)[C@H]23)OCO4)cc(OC)c1O`: the negative logarithm of the IC50 (pIC50) is 4.54 in the experiment with WI-38; 5.04 in the experiment with A549 [1]; 4.85 in the experiment with HeLa; 4.68 in the experiment with LoVo; 4.72 with HepG2.
Regarding `CCOC(=O)c1csc(N[C@@H]2c3cc4c(cc3[C@@H](c3cc(OC)c(O)c(OC)c3)[C@H]3C(=O)OC[C@@H]32)OCO4)n1`, the Activity entry with A549 [2], in the experiment with A549 [3], in the experiment with A549 [4], in the experiment on A549 [7], in the experiment on A549 [9] and in the experiment with A549 [10] was “Dose-dependent effect” each time. The Activity result in the experiment on A549 [12] is “Dose-dependent effect”. Also, the negative logarithm of the IC50 (pIC50) was 4.26 in the experiment with WI-38; 6.80 with A549 [1]; 5.25 in the experiment with HeLa; 5.30 with LoVo; 6.89 in the experiment with HepG2. Besides, the result in the experiment with A549 [5] was Active. For the same compound, the inhibition result with A549 [6] and with A549 [11] was “Dose-dependent effect” throughout. Further, in experiment [8], the inhibition result was “Active”.
In the case of `COc1cc([C@@H]2c3cc4c(cc3[C@@H](Nc3nc(CC(=O)NC5CC5)cs3)[C@H]3COC(=O)[C@H]23)OCO4)cc(OC)c1O`, the pIC50 with WI-38 was 4.25; in the experiment on A549 [1] it was 4.95; in the experiment on HeLa, 4.76; in the experiment on LoVo, 4.72; in the experiment with HepG2 it was 4.99.

These data come from ChEMBL document CHEMBL4177742, “Synthesis and biological evaluation of 4β-(thiazol-2-yl)amino-4'-O-demethyl-4-deoxypodophyllotoxins as topoisomerase-II inhibitors” (Bioorg Med Chem Lett, 2018).
